Data published in ChEMBL document CHEMBL1909630, “Azaxanthene based selective glucocorticoid receptor modulators: design, synthesis, and pharmacological evaluation of (S)-4-(5-(1-((1,3,4-thiadiazol-2-yl)amino)-2-methyl-1-oxopropan-2-yl)-5H-chromeno[2,3-b]pyridin-2-yl)-2-fluoro-N,N-dimethylbenzamide (BMS-776532) and its methylene homologue …” (J Med Chem, 2011).

Key:
[1] = target: T1, Glucocorticoid receptor (Homo sapiens, UniProt P04150); experiment: Displacement of GS-red from glucocorticoid receptor by fluorescence polarization assay
T1 sequence (P04150 whole entry): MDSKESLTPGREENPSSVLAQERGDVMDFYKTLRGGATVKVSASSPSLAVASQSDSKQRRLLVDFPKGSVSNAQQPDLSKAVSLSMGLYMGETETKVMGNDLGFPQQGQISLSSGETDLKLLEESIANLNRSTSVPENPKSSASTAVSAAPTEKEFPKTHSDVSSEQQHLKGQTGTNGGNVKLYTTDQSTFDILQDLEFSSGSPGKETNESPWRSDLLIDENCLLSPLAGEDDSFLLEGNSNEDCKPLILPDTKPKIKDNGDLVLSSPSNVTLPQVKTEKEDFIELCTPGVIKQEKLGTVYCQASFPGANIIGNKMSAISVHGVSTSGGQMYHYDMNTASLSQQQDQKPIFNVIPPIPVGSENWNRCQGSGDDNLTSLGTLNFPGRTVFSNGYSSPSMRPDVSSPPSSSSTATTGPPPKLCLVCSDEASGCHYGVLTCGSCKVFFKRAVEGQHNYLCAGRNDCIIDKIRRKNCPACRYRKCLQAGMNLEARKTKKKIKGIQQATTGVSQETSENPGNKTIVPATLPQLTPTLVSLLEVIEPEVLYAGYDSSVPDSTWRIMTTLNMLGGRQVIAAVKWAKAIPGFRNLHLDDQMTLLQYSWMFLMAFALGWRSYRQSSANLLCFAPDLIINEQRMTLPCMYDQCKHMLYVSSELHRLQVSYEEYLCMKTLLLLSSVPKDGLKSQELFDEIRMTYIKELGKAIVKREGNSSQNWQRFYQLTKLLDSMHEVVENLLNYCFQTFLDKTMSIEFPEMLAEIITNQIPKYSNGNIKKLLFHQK

[2] = target: T2, Mineralocorticoid receptor (Homo sapiens, UniProt P08235); experiment: Agonist activity at human mineralocorticoid receptor expressed in human A549 cells by fluorescence polarization assay; assay type: functional, cell-based
T2 sequence (P08235 whole entry): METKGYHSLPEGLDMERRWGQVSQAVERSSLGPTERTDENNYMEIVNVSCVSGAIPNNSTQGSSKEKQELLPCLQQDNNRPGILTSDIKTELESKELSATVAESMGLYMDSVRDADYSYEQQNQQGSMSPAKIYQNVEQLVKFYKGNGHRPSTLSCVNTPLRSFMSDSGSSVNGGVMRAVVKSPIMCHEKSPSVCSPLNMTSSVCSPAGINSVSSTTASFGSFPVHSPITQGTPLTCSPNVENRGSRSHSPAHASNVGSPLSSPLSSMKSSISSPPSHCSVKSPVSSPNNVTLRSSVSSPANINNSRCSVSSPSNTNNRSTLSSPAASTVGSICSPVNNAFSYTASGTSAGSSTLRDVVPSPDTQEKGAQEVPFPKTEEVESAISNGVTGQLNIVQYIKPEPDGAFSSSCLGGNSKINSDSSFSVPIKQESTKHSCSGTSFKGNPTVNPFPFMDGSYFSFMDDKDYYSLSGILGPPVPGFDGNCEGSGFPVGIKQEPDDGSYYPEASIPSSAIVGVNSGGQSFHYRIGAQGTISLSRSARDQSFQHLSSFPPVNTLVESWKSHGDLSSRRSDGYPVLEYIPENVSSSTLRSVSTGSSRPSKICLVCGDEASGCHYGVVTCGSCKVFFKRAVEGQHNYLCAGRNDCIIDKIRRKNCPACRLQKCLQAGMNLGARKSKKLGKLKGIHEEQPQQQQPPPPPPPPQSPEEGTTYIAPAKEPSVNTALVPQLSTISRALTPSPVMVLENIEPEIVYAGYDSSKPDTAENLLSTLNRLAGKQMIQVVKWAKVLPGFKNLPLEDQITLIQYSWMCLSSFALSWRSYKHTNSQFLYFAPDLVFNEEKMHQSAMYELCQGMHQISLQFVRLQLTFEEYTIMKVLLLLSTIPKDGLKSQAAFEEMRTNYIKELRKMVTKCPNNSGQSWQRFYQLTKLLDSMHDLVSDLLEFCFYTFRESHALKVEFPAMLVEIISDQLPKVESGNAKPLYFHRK

[3] = target: T1, Glucocorticoid receptor; experiment: Transactivation activity at GR-alpha in human NP1 Hela cells assessed as induction of GAL4-DBD after 20 hrs by luciferase reporter gene assay; assay type: cell-based
[4] = target: T1, Glucocorticoid receptor; experiment: Transactivation activity at GR-alpha in human NP1 Hela cells assessed as inhibition of GAL4-DBD after 20 hrs by luciferase reporter gene assay; assay type: cell-based
[5] = test system: MG-63; experiment: Induction of glutamine synthase expression in human MG63 cells after overnight incubation by spectrophotometry; assay type: cell-based
[6] = test system: Blood; experiment: Antiinflammatory activity in human whole blood assessed as inhibition of TNF-alpha-induced IL-8 production after overnight incubation by ELISA; assay type: functional, tissue-based
[7] = test system: Blood; experiment: Antiinflammatory activity in human whole blood assessed as inhibition of TNF-alpha-induced IL-8 production after overnight incubation by ELISA relative to dexamethasone; assay type: functional
[8] = Cmax in Sprague-Dawley rat at 50 mg/kg, po; assay type: ADME, organism-based; parameters: dose 50 mg/kg, route oral; details: in vivo
How it was run: (§1)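 Male Sprague-Dawley rats received a single intravenous (1 mg/kg) or oral (10 or 50 mg/kg) dose. Plasma pharmacokinetic parameters were derived from these profiles.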

[9] = AUC in Sprague-Dawley rat at 10 mg/kg, po; assay type: ADME, organism-based; parameters: dose 10 mg/kg, route oral; details: plasma; how it was run: as §1
[10] = Half life in Sprague-Dawley rat at 1 mg/kg, iv; assay type: ADME, organism-based; parameters: dose 1 mg/kg, route intravenous; details: in vivo; how it was run: as §1
[11] = Volume of distribution at steady state in Sprague-Dawley rat at 1 mg/kg, iv; assay type: ADME, organism-based; parameters: dose 1 mg/kg, route intravenous; details: in vivo, read-out: Vdss; how it was run: as §1
[12] = Oral bioavailability in Sprague-Dawley rat at 10 mg/kg; assay type: ADME, organism-based; details: in vivo; how it was run: as §1
[13] = Oral bioavailability in Sprague-Dawley rat at 50 mg/kg; assay type: ADME, organism-based; details: in vivo; how it was run: as §1
[14] = Drug level in plasma of Sprague-Dawley rat at 30 mg/kg, po measured after 6 hrs; assay type: ADME, organism-based; parameters: dose 30 mg/kg, route oral; details: read-out: Drug uptake
How it was run: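 Plasma exposure was measured in Sprague-Dawley rats 6 h after a single oral dose of 30 mg/kg given in the carrageenan paw edema study.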

[15] = test system: Rattus norvegicus; experiment: Antiinflammatory activity in po dosed Freund's complete adjuvant-induced Lewis rat arthritis model assessed as reduction in progression of arthritis; assay type: functional, organism-based
How it was run: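 Male Lewis rats were inoculated with Mycobacterium butyricum in incomplete Freund's adjuvant. Oral dosing was daily and preventative, running from day 0 to day 21. Onset and progression of arthritis were followed, and ED50 was estimated from the dose response.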

[16] = test system: Blood; experiment: Antiinflammatory activity in Sprague-Dawley rat whole blood assessed as inhibition of LPS-induced TNFalpha production

| SMILES | Ki [1] [nM] | EC50 [2] [nM] | EC50 [3] [nM] | EC50 [4] [nM] | EC50 [5] [nM] | EC50 [6] [nM] | Imax [7] [%] | Cmax [8] [ng/mL] | AUC [9] [ng·h/mL] | half-life [10] [min] | Vd [11] [L/kg] | bioavailability [12] [%] | bioavailability [13] [%] | concentration at 6 h [14] [nM] | Activity [15] | EC50 [16] [nM] |
| --- | --- | --- | --- | --- | --- | --- | --- | --- | --- | --- | --- | --- | --- | --- | --- | --- |
| CN(C)C(=O)c1ccc(-c2ccc3c(n2)Oc2ccccc2[C@H]3C(C)(C)C(=O)Nc2nncs2)cc1F | 1.94 | > 5000 | 242 | 143 | 44 | 1470 | 55 | 3210 | 673 | 36 | 1 | 20 | 119 | 788 | Dose-dependent effect | 189 |
| CCN(C)C(=O)c1ccc(-c2ccc3c(n2)Oc2ccccc2[C@@H]3C(C)(C)C(=O)Nc2nncs2)cc1F | 1.64 | > 5000 | 98.5 | 113 | 207 | 532 | 76 | 3080 | 904 | 24 | 0.5 | 17 | 107 | 1110 | Dose-dependent effect | 215 |
